ChEMBL document CHEMBL1799999, “N-benzoylated phenoxazines and phenothiazines: synthesis, antiproliferative activity, and inhibition of tubulin polymerization” (J Med Chem, 2011)
The source made the active and inactive calls. No cut-off for these calls is given here.

What was measured:
DLD-1 = assay: Antiproliferative activity against human DLD1 cells after 48 hrs by alamar blue assay; format: functional, cell-based; conditions: DLD-1, 48 h
How it was run: (§1)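 Cells seeded in growth medium and grown 24 h at 37 °C/5% CO2. 10 mM DMSO stocks diluted in half-log steps into medium, final DMSO 0.316%. After 45 h of compound exposure, AlamarBlue (resazurin) added for a further 3 h, giving 48 h total. Fluorescence read at 590 nm against untreated and cell-free blanks. At least two replicates; IC50 by nonlinear regression.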

BT-549 = assay: Antiproliferative activity against human BT549 cells after 48 hrs by alamar blue assay; format: functional, cell-based; conditions: BT-549, 48 h; how it was run: as §1
cells = conditions: Homo sapiens, 451Lu, 48 h
Potorous tridactylus = assay: Inhibition of tubulin polymerization in Potorous tridactylus Ptk2 cells assessed as destruction of microtubule network at 5 uM after 1 hr by immunofluorescence assay
How it was run: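 PtK2 cells exposed 1 h to 5 μM compound in RPMI medium with 2% DMSO; solvent-only controls. Microtubules labelled with Cy3-anti-tubulin antibody and examined by immunofluorescence microscopy.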

K562 [1] = assay: Cell cycle arrest in human K562 cells assessed as accumulation at G2/M phase at 0.003 to. 1 ug/ml after 24 hrs by flow cytometric analysis; format: functional, cell-based
How it was run: (§2)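 K562 cells (2 × 10^5/mL) exposed to graded concentrations for 24 h at 37 °C; vehicle DMSO/MeOH 1:1. Washed in PBS, fixed in ice-cold 70% ethanol, stained 30 min with propidium iodide 0.02 mg/mL plus RNase 0.2 mg/mL. DNA content read by flow cytometry with 488 nm excitation; G2/M fraction scored.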

SK-OV-3 = assay: Antiproliferative activity against human SKOV3 cells after 48 hrs by alamar blue assay; format: functional, cell-based; conditions: SK-OV-3, 48 h; how it was run: as §1
COLO 205 = assay: Antiproliferative activity against human COLO205 cells after 48 hrs by alamar blue assay; format: functional, cell-based; conditions: COLO 205, 48 h; how it was run: as §1
NCI-H460 = assay: Antiproliferative activity against human NCI-H460 cells after 48 hrs by alamar blue assay; format: functional, cell-based; conditions: NCI-H460, 48 h; how it was run: as §1
SW480 = assay: Antiproliferative activity against human SW480 cells after 48 hrs by alamar blue assay; format: functional, cell-based; conditions: SW480, 48 h; how it was run: as §1
K562 [2] = assay: Antiproliferative activity against human K562 cells after 48 hrs by hemocytometric analysis; format: functional, cell-based; conditions: K562, 48 h
How it was run: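 K562 cells in RPMI 1640 with 10% FBS at 37 °C/5% CO2, plated at 2 × 10^5 cells/mL. Compounds in DMSO/methanol 1:1, final vehicle 0.5%. Cells counted in a Neubauer hemocytometer after 48 h and expressed as % of untreated control. Triplicate wells, three experiments; IC50 by nonlinear regression.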

Tubulin = Tubulin (Sus scrofa, UniProt P02554+P02550); assay: Inhibition of pig tubulin polymerization determined after 45 mins at 37 degC by turbidimetric analysis; format: protein assay
How it was run: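 Microtubule protein (80–90% tubulin with MAPs) from porcine brain, isolated by two cold/warm cycles. Buffer: 20 mM PIPES pH 6.8, 80 mM NaCl, 0.5 mM MgCl2, 1 mM EGTA, 1 mM DTT. Protein at 1.2 mg/mL (about 10 μM tubulin) with 0.6 mM GTP, 1% DMSO, 37 °C.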

[3] = Antiproliferative activity against human resting PBMC after 72 hrs by sulforhodamine staining method; format: cell-based
How it was run: (§3)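 Panel of 83 solid-tumour lines plus resting PBMC, run by the DTP NCI sulforhodamine B staining protocol. Compound exposure 72 h, concentrations from 0.0001 to 10 μM. GI50 taken per line; z-scores computed relative to the panel mean GI50.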

ASPC1 = assay: Antiproliferative activity against human AsPC1 cells after 72 hrs by sulforhodamine staining method; format: functional; conditions: ASPC1, 72 h; how it was run: as §3
K562 [4] = assay: Cell cycle arrest in human K562 cells assessed as accumulation at G2/M phase at 30 nM after 24 hrs by flow cytometric analysis; format: functional, cell-based; how it was run: as §2

COc1cc2c(c(OC)c1OC)-c1ccc(OC)c(=O)cc1[C@@H](NC(C)=O)CC2 [COLCHICINE]
IC50 (DLD-1): 89 nM
IC50 (BT-549): 23 nM
IC50 (cells): 17 nM
inhibition (Potorous tridactylus): Active
Activity (K562 [1]): Active
IC50 (SK-OV-3): 29 nM
IC50 (COLO 205): 21 nM
IC50 (NCI-H460): 27 nM
IC50 (SW480): 30 nM

Clc1ccc2c(c1)Nc1ccccc1S2
IC50 (K562 [2]): > 100000 nM

COc1ccc(C(=O)N2c3ccccc3Oc3cccc(C#N)c32)cc1
IC50 (K562 [2]): 120 nM
IC50 (Tubulin): 960 nM

O=C(c1ccc(Br)cc1)N1c2ccccc2Oc2ccc(Cl)cc21
IC50 (K562 [2]): > 25000 nM

O=C(c1ccccc1)N1c2ccccc2Sc2ccccc21
IC50 (K562 [2]): > 30000 nM

O=C(c1ccccc1)N1c2ccccc2S(=O)(=O)c2ccccc21
IC50 (K562 [2]): > 30000 nM

O=C(c1ccccc1)N1c2ccccc2Sc2ccc(Cl)cc21
IC50 (K562 [2]): > 30000 nM

COc1ccc(C(=O)N2c3ccccc3Sc3ccc(C(F)(F)F)cc32)cc1
IC50 (K562 [2]): 4600 nM
IC50 (Tubulin): > 10000 nM

COc1ccc(CC(=O)N2c3ccccc3Oc3ccc(Cl)cc32)cc1
IC50 (K562 [2]): 550 nM
IC50 (Tubulin): 1100 nM

CC(=O)N1c2ccccc2Oc2ccc(Cl)cc21
IC50 (K562 [2]): > 30000 nM

O=C(c1ccc(Cl)cc1)N1c2ccccc2Oc2ccc(Cl)cc21
IC50 (K562 [2]): 20000 nM
IC50 (Tubulin): 2420 nM

COc1cc(C(=O)N2c3ccccc3Oc3ccc(Cl)cc32)cc(OC)c1O
IC50 (K562 [2]): 4630 nM
IC50 (Tubulin): 680 nM

COc1ccc(C(=O)N2c3ccccc3[S+]([O-])c3ccc(OC)cc32)cc1 (stereo unspecified)
IC50 (K562 [2]): 1650 nM
IC50 (Tubulin): 23310 nM

COc1ccc(C(=O)N2c3ccccc3Oc3ccc(Cl)cc32)cc1O
IC50 (K562 [2]): 80 nM
GI50 at 72 h [3]: > 10000 nM
IC50 (DLD-1): 230 nM
IC50 (BT-549): 320 nM
IC50 (Tubulin): 730 nM
IC50 (cells): 27 nM
inhibition (Potorous tridactylus): Active
GI50 (ASPC1): > 10000 nM
IC50 (SK-OV-3): 170 nM
IC50 (COLO 205): 2680 nM
IC50 (NCI-H460): 390 nM
IC50 (SW480): 240 nM

O=C(c1ccccc1)N1c2ccccc2S(=O)(=O)c2ccc(Cl)cc21
IC50 (K562 [2]): > 30000 nM

COC(=O)Nc1nc2cc(C(=O)c3cccs3)ccc2[nH]1 [NOCODAZOLE]
IC50 (DLD-1): 190 nM
IC50 (BT-549): 69 nM
IC50 (cells): 72 nM
IC50 (SK-OV-3): 80 nM
IC50 (COLO 205): 88 nM
IC50 (NCI-H460): 68 nM
IC50 (SW480): 120 nM

COc1cc(C(=O)N2c3ccccc3Oc3ccc(Cl)cc32)cc(OC)c1OC
IC50 (K562 [2]): 24000 nM

c1ccc2c(c1)Nc1ccccc1O2 [PHENOXAZINE]
IC50 (K562 [2]): > 30000 nM
IC50 (Tubulin): > 10000 nM

COc1cc(C(=O)N2c3ccccc3[S+]([O-])c3ccccc32)cc(OC)c1OC
IC50 (K562 [2]): 8030 nM
IC50 (Tubulin): > 10000 nM

COc1ccc(C(=O)N2c3ccccc3Oc3cc(C#N)ccc32)cc1
Activity (K562 [4]): Active
IC50 (K562 [2]): 14 nM
GI50 at 72 h [3]: > 10000 nM
IC50 (DLD-1): 9 nM
IC50 (BT-549): 8 nM
IC50 (Tubulin): 730 nM
IC50 (cells): 2 nM
GI50 (ASPC1): > 10000 nM
Activity (K562 [1]): Active
IC50 (SK-OV-3): 6 nM
IC50 (COLO 205): 6 nM
IC50 (NCI-H460): 15 nM
IC50 (SW480): 8 nM

O=C(c1ccccc1)N1c2ccccc2[S+]([O-])c2ccccc21
IC50 (K562 [2]): > 30000 nM

COc1ccc(C(=O)N2c3ccccc3Oc3ccc(C#N)cc32)cc1
IC50 (K562 [2]): 160 nM
IC50 (Tubulin): 2700 nM

O=C(c1ccccc1)N1c2ccccc2[S+]([O-])c2ccc(Cl)cc21 (stereo unspecified)
IC50 (K562 [2]): > 30000 nM

N#Cc1ccc2c(c1)Oc1ccccc1N2C(=O)c1ccc(Cl)cc1
IC50 (K562 [2]): 490 nM
IC50 (Tubulin): 2390 nM

COc1ccc(C(=O)N2c3ccccc3S(=O)(=O)c3ccccc32)cc1
IC50 (K562 [2]): 280 nM
IC50 (Tubulin): 2530 nM

COc1ccc(C(=O)N2c3ccccc3Sc3ccc(SC)cc32)cc1
IC50 (K562 [2]): 3620 nM
IC50 (Tubulin): 1430 nM

COc1ccc(C(=O)N2c3ccccc3S(=O)(=O)c3ccc(OC)cc32)cc1
IC50 (K562 [2]): 1580 nM
IC50 (Tubulin): 4690 nM

O=C(c1ccc2c(c1)OCO2)N1c2ccccc2Oc2ccc(Cl)cc21
IC50 (K562 [2]): 1120 nM
IC50 (Tubulin): 1130 nM

COc1cc(C(=O)N2c3ccccc3S(=O)(=O)c3ccc(Cl)cc32)cc(OC)c1OC
IC50 (K562 [2]): 4200 nM
IC50 (Tubulin): > 10000 nM
